Reference: ChEMBL document CHEMBL1122744, “2-Chloroethyl (methylsulfonyl)methanesulfonate and related (methylsulfonyl)methanesulfonates. Antineoplastic activity in vivo” (J Med Chem, 1984)

How the values were obtained:
Mus musculus [1] = assay: Change in weight by day 5, obtained by subtracting treated groups of animals minus control groups of animals at dose 200 mg/kg in exp1.; assay type: functional
Outline: (§1)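 Mice were inoculated ip with 10^6 P388 leukemia cells on day 0, when treated and control mice weighed 19–22 g. Treatment was given ip once daily on days 1–5, within about 5 min of preparing the solution or suspension. Groups of six (occasionally five) were treated, with 30 untreated inoculated mice as controls. The day-5 weight change is the mean treated change minus the mean control change.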

Mus musculus [2] = assay: Change in weight by day 5, obtained by subtracting treated groups of animals minus control groups of animals at dose 100 mg/kg in exp1.; assay type: functional; outline: as §1
Mus musculus [3] = assay: Change in weight by day 5, obtained by subtracting treated groups of animals minus control groups of animals at dose 100 mg/kg in exp2*-mortality was 5/6 by day 7; assay type: functional
Outline: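 Mice were inoculated ip with 10^6 P388 leukemia cells on day 0 and weighed 19–22 g that day. Compound was given ip once daily on days 1–5, within about 5 min of preparing the solution or suspension, to groups of six (occasionally five). Thirty inoculated untreated mice served as controls. The value is the average weight change of treated mice minus that of controls on day 5.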

Mus musculus [4] = assay: Change in weight by day 5, obtained by subtracting treated groups of animals minus control groups of animals at dose 12 mg/kg in exp2; assay type: functional; outline: as §1
Mus musculus [5] = assay: Change in weight by day 5, obtained by subtracting treated groups of animals minus control groups of animals at dose 25 mg/kg in exp1.; assay type: functional; outline: as §1
Mus musculus [6] = assay: Change in weight by day 5, obtained by subtracting treated groups of animals minus control groups of animals at dose 25 mg/kg in exp2; assay type: functional; outline: as §1
Mus musculus [7] = assay: Change in weight by day 5, obtained by subtracting treated groups of animals minus control groups of animals at dose 50 mg/kg in exp1.; assay type: functional; outline: as §1
Mus musculus [8] = assay: Change in weight by day 5, obtained by subtracting treated groups of animals minus control groups of animals at dose 50 mg/kg in exp2; assay type: functional; outline: as §1
Mus musculus [9] = assay: Mortality by day 5 expressed as number of mice died to the total treated at dose 100 mg/kg in exp1; 0/6; assay type: ADME, organism-based; parameters: dose 100 mg/kg; details: in vivo
Mus musculus [10] = assay: Mortality by day 5 expressed as number of mice died to the total treated at dose 100 mg/kg in exp2; 2/6; assay type: ADME, organism-based; parameters: dose 100 mg/kg; details: in vivo
Mus musculus [11] = assay: Mortality by day 5 expressed as number of mice died to the total treated at dose 12 mg/kg in exp2; 0/6; assay type: ADME, organism-based; parameters: dose 12 mg/kg; details: in vivo
Mus musculus [12] = assay: Median survival time of the treated control groups, in which there are no 30-day survivors at dose 12 mg/kg in exp2; assay type: functional
Mus musculus [13] = assay: Median survival time of the treated control groups, in which there are no 30-day survivors at dose 100 mg/kg in exp1; assay type: functional
Mus musculus [14] = assay: Median survival time of the treated control groups, in which there are no 30-day survivors at dose 100 mg/kg in exp2; assay type: functional
Mus musculus [15] = assay: Median survival time of the treated control groups, in which there are no 30-day survivors at dose 25 mg/kg in exp1; assay type: functional
Mus musculus [16] = assay: Mortality by day 5 expressed as number of mice died to the total treated at dose 200 mg/kg in exp1; 5/6; assay type: ADME, organism-based; parameters: dose 200 mg/kg; details: in vivo
Mus musculus [17] = assay: Mortality by day 5 expressed as number of mice died to the total treated at dose 25 mg/kg in exp1; 0/6; assay type: ADME, organism-based; parameters: dose 25 mg/kg; details: in vivo
Mus musculus [18] = assay: Mortality by day 5 expressed as number of mice died to the total treated at dose 25 mg/kg in exp2; 0/6; assay type: ADME, organism-based; parameters: dose 25 mg/kg; details: in vivo
Mus musculus [19] = assay: Mortality by day 5 expressed as number of mice died to the total treated at dose 50 mg/kg in exp1; 0/6; assay type: ADME, organism-based; parameters: dose 50 mg/kg; details: in vivo
Mus musculus [20] = assay: Mortality by day 5 expressed as number of mice died to the total treated at dose 50 mg/kg in exp2; 0/6; assay type: ADME, organism-based; parameters: dose 50 mg/kg; details: in vivo
Mus musculus [21] = assay: Median survival time of the treated control groups, in which there are no 30-day survivors at dose 25 mg/kg in exp2; assay type: functional
[22] = (§2) Median survival time of the treated control groups, in which there are no 30-day survivors at dose 50 mg/kg in exp1; assay type: functional
[23] = Median survival time of the treated control groups, in which there are no 30-day survivors at dose 50 mg/kg in exp2; assay type: functional
Mus musculus [24] = assay: Median survival time of the untreated control groups, in which there are no 30-day survivors at dose 25 mg/kg in exp1; assay type: functional
[25] = (§3) Median survival time of the untreated control groups, in which there are no 30-day survivors at dose 50 mg/kg in exp1; assay type: functional
Mus musculus [26] = assay: Median survival time of the untreated control groups, in which there are no 30-day survivors at dose 100 mg/kg in exp1; assay type: functional
Mus musculus [27] = assay: Median survival time of the untreated control groups, in which there are no 30-day survivors at dose 100 mg/kg in exp2; assay type: functional
Mus musculus [28] = assay: Median survival time of the untreated control groups, in which there are no 30-day survivors at dose 12 mg/kg in exp2; assay type: functional
Mus musculus [29] = assay: Median survival time of the untreated control groups, in which there are no 30-day survivors at dose 200 mg/kg in exp1; assay type: functional
[30] = Ratio of number of 60-day survivors to the total treated mice at dose 100 mg/kg in exp1; 0/6; assay type: functional
[31] = Ratio of number of 60-day survivors to the total treated mice at dose 100 mg/kg in exp2; 0/6; assay type: functional
Mus musculus [32] = assay: Ratio of median survival times for non-survivors at dose 50 mg/kg in exp2; assay type: functional
Outline: (§4)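 Mice were inoculated ip with 10^6 P388 leukemia cells on day 0. Groups of six (occasionally five) were dosed ip qd on days 1–5 with fresh suspensions; 30 mice served as untreated controls. Deaths were recorded daily up to day 60. T/C% compares the median survival of treated non-survivors (<60 days) with the control median. Medians used grouped data when there were no 30-day survivors, otherwise ungrouped data. t = toxic.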

[33] = Ratio of number of 30-day survivors to the total treated mice at dose 100 mg/kg in exp1; 1/6; assay type: functional
Mus musculus [34] = assay: Ratio of number of 30-day survivors to the total treated mice at dose 100 mg/kg in exp2*-toxic; 1/6; assay type: ADME, organism-based; parameters: dose 100 mg/kg; details: in vivo, 720 h
[35] = Median survival time of the untreated control groups, in which there are no 30-day survivors at dose 25 mg/kg in exp2; assay type: functional
[36] = Ratio of median survival times for non-survivors at dose 100 mg/kg in exp2; assay type: functional; outline: as §4
[37] = Ratio of median survival times for non-survivors at dose 12 mg/kg in exp2; assay type: functional; outline: as §4
[38] = Ratio of median survival times for non-survivors at dose 200 mg/kg in exp1; t= toxic; assay type: ADME, organism-based; parameters: dose 200 mg/kg; details: in vivo; outline: as §4
[39] = Ratio of median survival times for non-survivors at dose 100 mg/kg in exp1; assay type: functional; parameters: unit: %; outline: as §4
[40] = Ratio of median survival times for non-survivors at dose 25 mg/kg in exp2; assay type: functional; outline: as §4
[41] = Ratio of median survival times for non-survivors at dose 50 mg/kg in exp1; assay type: functional; parameters: unit: %; outline: as §4
[42] = Ratio of median survival times for non-survivors at dose 25 mg/kg in exp1; assay type: functional
Mus musculus [43] = assay: as §2; assay type: functional
Mus musculus [44] = assay: as §3; assay type: functional

## CS(=O)(=O)CS(=O)(=O)OCCBr
Mus musculus [1]
  Change in weight: -5.4
Mus musculus [2]
  Change in weight: -2.9
Mus musculus [3]
  Change in weight: -4.7
Mus musculus [4]
  Change in weight: 0.3
Mus musculus [5]
  Change in weight: -0.8
Mus musculus [6]
  Change in weight: -1.5
Mus musculus [7]
  Change in weight: -2.1
Mus musculus [8]
  Change in weight: -1.8
Mus musculus [9]
  Mortality: 0
Mus musculus [10]
  Mortality: 2
Mus musculus [11]
  Mortality: 0
Mus musculus [12]
  Median survival time: 12.8
Mus musculus [13]
  Median survival time: 23.5
Mus musculus [14]
  Median survival time: 7
Mus musculus [15]
  Median survival time: 14.3
Mus musculus [16]
  Mortality: 5
Mus musculus [17]
  Mortality: 0
Mus musculus [18]
  Mortality: 0
Mus musculus [19]
  Mortality: 0
Mus musculus [20]
  Mortality: 0
Mus musculus [21]
  Median survival time: 16
[22]
  Median survival time: 16.7
[23]
  Median survival time: 18
Mus musculus [24]
  Median survival time: 10.5
[25]
  Median survival time: 10.5
Mus musculus [26]
  Median survival time: 10.5
Mus musculus [27]
  Median survival time: 13
Mus musculus [28]
  Median survival time: 13
Mus musculus [29]
  Median survival time: 10.5
[30]
  Ratio: 0
[31]
  Ratio: 0
Mus musculus [32]
  Ratio: 138
[33]
  Ratio: 1
Mus musculus [34]
  Ratio: 1
[35]
  Median survival time: 13
[36]
  Ratio: 54
[37]
  Ratio: 98
[38]
  Ratio: Toxic
[39]
  Ratio: 224
[40]
  Ratio: 123
[41]
  Ratio: 159
[42]
  Ratio: 136

## O=S(=O)(CCl)OCCBr
Mus musculus [2]
  Change in weight: -1.5
Mus musculus [7]
  Change in weight: -0.5
Mus musculus [9]
  Mortality: 0
Mus musculus [13]
  Median survival time: 12.7
Mus musculus [16]
  Mortality: 5
Mus musculus [19]
  Mortality: 0
Mus musculus [43]
  Median survival time: 12.3
Mus musculus [44]
  Median survival time: 11.1
Mus musculus [26]
  Median survival time: 11.1
Mus musculus [29]
  Median survival time: 11.1
[38]
  Ratio: Toxic
[39]
  Ratio: 114
[41]
  Ratio: 110
